Bioassay records: PubChem, The Scripps Research Institute Molecular Screening Center
PAFAH1B2 FP inh: blocks human PAF acetylhydrolase 1b catalytic subunit 2 | inhibition, % at 3.39 µM | 340,000 tested, 1.2% active | P68402 | recombinant PAFAH1B2, FP-rhodamine activity probe, fluorescence polarization;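 active means inhibition above the mean of all tested compounds plus 3 SD, cut at about 24% in these data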;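 further: 0% = enzyme with DMSO and 100% = wells lacking PAFAH1B2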
ARFGAP1 inhibitor: inhibits rat ARF GTPase activating protein 1 | Q62848 | Arfgap1-stimulated ARF1 GTP hydrolysis, GDP FP detection | inhibition, % at 16.5 µM | 360,000 tested, 0.26% active;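 active means inhibition above a per-plate limit, mean inhibition of low control wells plus 3 SD, cut at about 25% in these data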;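 further: 0% = DMSO wells with enzyme and 100% = wells lacking Arfgap1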
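Material – truncated rat Arfgap1 GAP domain · Buffer or medium – HEPES-based buffer, pH 7.5 · Reagent – human ARF1(Δ1-17)-GTP substrate · Dosing – 16.5 µM single point, 1.26% DMSO · Schedule – GTP hydrolysis reaction 2 h at 25 °C · Technique – GDP detection by fluorescence polarization · Benchmarks – No-Arfgap1 wells (100%) versus DMSO full-reaction wells (0%) · Repeats – single replicate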
pPAFAH FP inh: inhibitors of human plasma PAF acetylhydrolase (pPAFAH) | Q13093 | recombinant pPAFAH, FP-rhodamine probe fluorescence polarization | inhibition, % at 3.39 µM | 330,000 tested, 1.5% active | AID 463082;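 active means inhibition above the mean inhibition across the screen plus 3 SD, cut at about 25% in these data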;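 further: inhibitors block binding of the rhodamine activity-based probe so polarization drops; 0% = enzyme with DMSO and 100% = wells lacking pPAFAH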
Target sequence (Q13093 whole entry, looked up): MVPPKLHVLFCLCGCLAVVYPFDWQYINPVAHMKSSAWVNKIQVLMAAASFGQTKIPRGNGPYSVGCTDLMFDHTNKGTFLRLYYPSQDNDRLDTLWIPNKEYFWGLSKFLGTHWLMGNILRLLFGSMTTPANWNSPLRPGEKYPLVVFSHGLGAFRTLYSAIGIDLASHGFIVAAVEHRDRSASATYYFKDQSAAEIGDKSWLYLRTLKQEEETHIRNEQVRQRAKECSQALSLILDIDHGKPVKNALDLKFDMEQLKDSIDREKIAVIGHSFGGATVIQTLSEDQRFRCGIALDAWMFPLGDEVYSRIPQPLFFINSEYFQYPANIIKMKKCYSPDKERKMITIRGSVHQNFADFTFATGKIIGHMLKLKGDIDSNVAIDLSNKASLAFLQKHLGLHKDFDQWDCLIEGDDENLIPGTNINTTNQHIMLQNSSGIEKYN
PAFAH1B3 FP inh: PAFAH1B3 (human) inhibition. Q15102. inhibition, % at 3.39 µM. recombinant PAFAH1B3, FP-rhodamine probe, fluorescence polarization. 340,000 tested, 0.28% active. AID 492972;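 active means inhibition above the screen-wide average of all tested compounds plus 3 SD, cut at about 25% in these data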;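 further: 0% = enzyme with DMSO only and 100% = wells lacking PAFAH1B3 protein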
Target sequence (Q15102 whole entry, looked up): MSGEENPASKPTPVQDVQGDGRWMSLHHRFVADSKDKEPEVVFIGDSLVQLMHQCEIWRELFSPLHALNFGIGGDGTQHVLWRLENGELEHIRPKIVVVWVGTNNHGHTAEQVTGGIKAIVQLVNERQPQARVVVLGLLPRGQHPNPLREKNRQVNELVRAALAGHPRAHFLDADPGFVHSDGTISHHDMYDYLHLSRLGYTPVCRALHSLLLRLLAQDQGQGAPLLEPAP
PAFAH2 FP inh: PAFAH2 (human) inhibition; Q99487; recombinant PAFAH2, FP-rhodamine activity probe, fluorescence polarization; inhibition, % at 3.39 µM; 340,000 tested, 0.99% active;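 active means inhibition above the mean over all tested compounds plus 3 SD, cut at about 30% in these data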;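 further: inhibitors block probe labeling of enzyme so polarization drops; 0% = enzyme with DMSO and 100% = wells lacking PAFAH2 protein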
ASAP1 inh: ASAP1 ArfGAP inhibition. inhibition, % at 16.5 µM. ASAP1-stimulated ARF1 GTP hydrolysis, GDP FP detection. 360,000 tested, 0.19% active; in the data active means inhibition above about 25%;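 further: 0% = vehicle with enzyme and substrate and 100% = no enzyme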
PAFAH2 confirm: PAFAH2 (human) inhibition, confirmed; shares compounds with PAFAH2 FP inh; recombinant PAFAH2, FP-rhodamine activity probe, fluorescence polarization; inhibition, % at 3.39 µM; 2,300 tested, 65% active; AID 493030;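 active means mean inhibition over three repeats above a set limit taken from the earlier primary screen, cut at about 30% in these data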;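 further: inhibitor blocks binding of rhodamine activity probe so polarization falls; 0% = enzyme with DMSO and 100% = wells lacking PAFAH2 protein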
* = called active by the depositor; x = no result given. Rows were chosen to be rich in hits. Some 2.7% of all compounds tested hit in one or more screens of this group.

SMILES	PAFAH1B2 FP inh	ARFGAP1 inhibitor	pPAFAH FP inh	PAFAH1B3 FP inh	PAFAH2 FP inh	ASAP1 inh	PAFAH2 confirm
COC(=O)[C@]12C[C@H](CC(=O)NCCCCc3ccccc3)C(=O)N(Cc3ccccc3)C1=C[C@H](C(C)C)O[C@@H]2C1CC1	x	-5.2	x	x	x	1.3	x
Cc1ccc(C(=O)OCC(=O)NCc2ccco2)cc1C	3.9	-10.3	5.1	4.0	58.6*	-1.1	34.5*
Nc1ncccc1C(=O)OCC(=O)NC1CCCCCC1	5.1	-0.9	6.5	9.4	41.8*	-3.7	25.0
COc1ccc(NC(=O)CSc2nnc(CNC(=O)COc3ccc(Cl)cc3)o2)c(OC)c1	19.8	13.4	2.5	0.5	1.7	-10.0	x
O=C1CCCC(O)=C1N=Nc1ccc(Cl)c(Cl)c1	4.1	6.4	5.8	-2.1	33.0*	9.1	8.8
CCOC(=O)c1ccc(NS(=O)(=O)c2ccc(-c3coc(C)n3)cc2)cc1	-0.3	-3.4	1.8	3.3	-5.6	13.9	x
Cn1cc(CCOCc2ccccn2)c2ccccc21	x	8.8	x	x	x	8.6	x
CC(C)(C)C(=O)Nc1ccc(C(=O)COC(=O)C2=COCCO2)cc1	-1.4	8.8	x	0.4	-3.5	-2.2	x
CCOC(=O)c1c(S(=O)(=O)Nc2ccc(C)cn2)c(C)n(C)c1C	-2.0	-1.8	3.6	6.6	-6.0	-9.2	x
CN(C)S(=O)(=O)c1ccc(Cl)c(NC(=O)COC(=O)c2ccc(O)cc2)c1	1.8	-5.9	13.5	6.9	59.4*	7.2	54.8*
O=C(O)CN1C(=O)/C(=C\c2cccc(OCc3ccccc3)c2)SC1=S	22.0	-27.2	-21.9	2.6	0.7	7.7	x
CCCCOCC1CN(CCCC)S(=O)(=O)c2c(cccc2Sc2ccc(OC)c(OC)c2)O1 (stereo not drawn)	x	-14.2	x	x	x	9.6	x
O=C(COC(=O)/C=C/c1ccc(F)cc1)NCc1ccco1	2.2	14.1	12.1	3.0	47.0*	4.8	28.7
CC(C)CCNC(=O)C(c1ccncc1)N(Cc1cccs1)C(=O)Cn1nnc(-c2ccc(F)cc2)n1 (stereo not drawn)	2.6	3.7	7.5	1.5	40.2*	-10.3	13.3
O=C(O)CN1C(=O)/C(=C\c2ccccc2OCc2ccc(F)cc2)SC1=S	15.6	0.9	14.0	2.4	38.5*	-4.0	35.2*
CCc1nc2ccc(C(=O)N(CC)CCN(C)C)cn2c1N(CC)CCOC	x	5.0	x	x	x	2.1	x
O=c1[nH]nnc2c1ncn2C1OC(CO)C(O)C1O (stereo not drawn)	x	-2.2	x	x	x	1.3	x
COc1cc2c(c(OC)c1OC)-c1ccc(SC)c(=O)cc1C(NC=O)CC2 (stereo not drawn)	2.6	-5.3	x	1.9	23.2	0.6	x
O=C(COC(=O)C1=COCCO1)Nc1ccc(F)cc1	1.6	7.3	6.7	5.2	69.0*	3.3	59.1*
CCOC(=O)N1CCN(C(=O)c2ccc(S(=O)(=O)Nc3ccc(C)cc3)cc2)CC1	2.5	-5.2	20.3	4.6	1.3	-7.4	x
O=C(COC(=O)c1cc[n+]([O-])cc1)Nc1ccccc1Cl	2.1	10.5	3.3	8.5	6.6	-0.1	x
COc1cc(/C=C/C(=O)OCC(=O)N2CC3(C)CC2CC(C)(C)C3)ccc1O (stereo not drawn)	11.6	-11.0	5.5	-6.3	42.2*	7.1	19.9
CC1=NOC(=O)/C1=C\c1ccc(-c2ccccc2Br)o1	24.0	-18.9	x	20.1	43.6*	-20.1	25.4
O=C(NCc1cc([N+](=O)[O-])ccc1O)c1cccnc1Sc1ccccc1Cl	0.2	6.8	2.9	4.2	39.1*	-3.4	32.0*
CC1CC1C(=O)OCC(=O)NCc1ccc(Cl)cc1Cl (stereo not drawn)	4.9	2.2	5.5	4.3	62.3*	-0.3	53.2*
SMILES	PAFAH1B2 FP inh	ARFGAP1 inhibitor	pPAFAH FP inh	PAFAH1B3 FP inh	PAFAH2 FP inh	ASAP1 inh	PAFAH2 confirm
COCCN1Cc2cc(C(=O)OC)c3c(c2C1=O)c1cc(OC)ccc1n3S(C)(=O)=O	x	1.4	x	x	x	8.4	x
CCOc1ccc(-n2nnnc2-c2nc3ccccc3s2)cc1	-2.0	-7.6	-5.6	4.6	-8.3	6.2	x
COc1ccc(CC(=O)N/N=C(\C)c2cccc(NC(=O)C3CC3)c2)cc1	0.5	-1.1	x	-7.8	2.8	4.6	x
O=C(COC(=O)CCC(NC(=O)OCc1ccccc1)C(=O)OCC(=O)Nc1ccccc1)Nc1ccccc1 (stereo not drawn)	5.5	0.5	2.8	-7.6	69.7*	7.5	83.5*
CCS(=O)(=O)c1ccc(O)c(NC(=O)Nc2ccccc2)c1	3.2	11.7	13.1	-4.8	44.9*	3.3	29.4
O=C(OCc1nc2ccccc2s1)c1cccc(S(=O)(=O)N2CCOCC2)c1	0.4	10.9	11.7	8.5	45.4*	0.1	28.8
O=C(COC(=O)/C=C/c1ccco1)Nc1ncc(Cl)cc1Cl	2.4	-0.7	10.9	6.0	47.1*	-4.1	26.7
O=C(O)c1cc(-c2ccc(/C=C3/SC(=S)N(Cc4ccccc4)C3=O)o2)ccc1Cl	2.9	4.3	x	2.7	33.7*	-12.8	25.8
Cc1c(Cl)cnc(NC(=O)COC(=O)c2ccc3ncsc3c2)c1Cl	4.5	8.8	4.9	4.5	47.3*	-1.4	36.4*
COc1ccc2c(c1)[C@]1(C(=O)N2C)C2=C(CCCC2=O)Oc2cc(C)oc(=O)c21	x	-7.0	x	x	x	-8.5	x
Cc1nn(Cc2n[nH]c(=S)n2Cc2ccccc2)c(C)c1Cl	3.1	5.1	0.8	3.9	-5.6	3.2	x
CC(C)(C)c1ccc(NC(=O)COC(=O)c2ccc(CN3CCCC3=O)cc2)cc1	-0.4	-1.8	13.4	6.3	60.8*	0.8	50.5*
Cc1ccc(C(=O)CN(C(=O)c2ccc(Cl)c(Cl)c2)N2C(=O)C3CCCCC3C2=O)cc1 (stereo not drawn)	7.0	-1.7	2.5	8.1	34.9*	0.3	35.1*
CCOC(=O)C1(C(=O)OCC)N=C(c2ccccc2)C=C1c1ccccc1	x	-19.7	x	x	x	-4.1	x
Cc1ccccc1NC(=O)COC(=O)C1=COCCO1	2.6	9.6	0.0	6.7	20.6	-15.3	x
CCOC(=O)N1CCN(S(=O)(=O)N2CCCC(C(=O)NCc3ccccc3OCC)C2)CC1 (stereo not drawn)	x	20.0	x	x	x	10.6	x
CN1OC[C@@H]2CN3C(=Nc4cc(C(F)(F)F)cc(C(F)(F)F)c4)Sc4ccccc4[C@@H]3C[C@@H]21	x	12.5	x	x	x	3.5	x
Cc1cc(Oc2cccnc2)ccc1NC(=O)CCc1c[nH]c2ccccc12	x	-2.2	x	x	x	-1.8	x
COC(=O)c1ccc(C(c2c(C)n(C)n(-c3ccccc3)c2=O)c2c(C)n(C)n(-c3ccccc3)c2=O)cc1	9.1	1.7	1.5	3.9	-16.4	-0.5	x
CCC(CC)C(=O)N(C)c1c(C)nc2c(OCc3ccc(Cl)cc3Cl)cccn12	x	0.5	x	x	x	-14.9	x
Cc1cc2c(=Cc3ccc(N(C)C)cc3)c3ccccc3n2[n+]1C	-13.5	13.7	x	-7.0	-16.6	-5.5	x
